This data set has as its system A549 human cancer cell line. Description: A549 differential cytotoxicity. The class given is cell-based. Conditions: for HCR (hypoxia cytotoxicity ratio): A549, oxic vs anoxic IC50, 4 h incubation then 48 h oxic exposure; for IC50: Homo sapiens. Summed up:
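A549 cells plated at 6000/well in MEM-alpha with 10% FBS and 0.02 mM 2′-deoxycytidine, attached 2 h. Anoxic arm in a Coy chamber with preconditioned medium and degassed plates; normoxic arm at 95% air/5% CO2. Final 50 μg mL−1 to 5 pg mL−1, duplicate wells. 4 h exposure, then 48 h aerobic without media change.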

The mark [1] stands for this setting: A549, read-out: IC50 [anoxic] (μM) ± SEM.
Setting [2] is: A549, read-out: IC50 [oxic] (μM) ± SEM.

The results in this text go back to article PMC12416921 (RSC Medicinal Chemistry, 2025).

Where two headings read alike, the source gives them in different places.

One may read the IC50 as the concentration that gives 50% inhibition. For the compound `COc1cc(C2=CCCc3c2ccc(OC)c3OC(C)c2cnc([N+](=O)[O-])n2C)cc(OC)c1OC` (stereo not drawn) [KGP291 (16), 5-(1-((2-Methoxy-5-(3,4,5-trimethoxyphenyl)-7,8-dihydronaphthalen-1-yl)oxy)ethyl)-1-methyl-2-nitro-1H-imidazole], the “HCR (hypoxia cytotoxicity ratio)” value worked out at 7.6. The IC50 under setting [1] is 0.05 ± 0.004 µM. Also, the 50% inhibitory concentration (IC50) under setting [2] was determined as 0.38 ± 0.03 µM.
Consider `COc1cc(C2=CCCCc3c2ccc(OC)c3OCc2cnc([N+](=O)[O-])n2C)cc(OC)c1OC` [KGP293 (21), 5-(((3-Methoxy-9-(3,4,5-trimethoxyphenyl)-6,7-dihydro-5H-benzo[7]annulen-4-yl)oxy)methyl)-1-methyl-2-nitro-1H-imidazole], for which the “HCR (hypoxia cytotoxicity ratio)” value is reported as 9.0. Moreover, the IC50 under setting [1] was 0.04 ± 0.005 µM. Besides, the IC50 under setting [2] turned out to be 0.36 ± 0.02 µM.
For the compound `COc1ccc2c(C(=O)c3cc(OC)c(OC)c(OC)c3)c(-c3ccc(OC)c(OCc4ccc([N+](=O)[O-])s4)c3)[nH]c2c1` [KGP311 (23), (6-Methoxy-2-(4-methoxy-3-((5-nitrothiophen-2-yl)methoxy)phenyl)-1H-indol-3-yl)(3,4,5-trimethoxyphenyl)methanone], the “HCR (hypoxia cytotoxicity ratio)” value turned out to be 79.7. In addition, the IC50 under setting [1] was 0.07 ± 0.04 µM. Further, the IC50 under setting [2] worked out at 5.58 ± 3.59 µM.
For `Nc1n[n+]([O-])c2ccccc2[n+]1[O-]` [TPZ (1), tirapazamine, reference compound], the “HCR (hypoxia cytotoxicity ratio)” value worked out at 8.9. Also, under setting [1], the concentration for half-maximal inhibition (IC50) stood at 7.1 µM. Further, the 50% inhibitory concentration (IC50) under setting [2] is 63.5 µM.
Taken in the same sequence, the figures for `COc1cc(C2=CCCCc3c2ccc(OC)c3OCc2ccc([N+](=O)[O-])s2)cc(OC)c1OC` [KGP305 (19), 2-(((3-Methoxy-9-(3,4,5-trimethoxyphenyl)-6,7-dihydro-5H-benzo[7]annulen-4-yl)oxy)methyl)-5-nitrothiophene] were 0.2, 0.22 ± 0.09 µM and 0.05 ± 0.005 µM.
For `COc1cc(C2=CCCCc3c2ccc(OC)c3OC(C)c2cnc([N+](=O)[O-])n2C)cc(OC)c1OC` (stereo not drawn) [KGP292 (22), 5-(1-((3-Methoxy-9-(3,4,5-trimethoxyphenyl)-6,7-dihydro-5H-benzo[7]annulen-4-yl)oxy)ethyl)-1-methyl-2-nitro-1H-imidazole], the “HCR (hypoxia cytotoxicity ratio)” value came out at 4.8. Further, the IC50 under setting [1] amounted to 0.14 ± 0.04 µM. In addition, the IC50 under setting [2] came out at 0.67 ± 0.13 µM.
With `COc1cc(C2=CCCCc3c2ccc(OC)c3OC(C)c2ccc([N+](=O)[O-])s2)cc(OC)c1OC` (stereo not drawn) [KGP304 (20), 2-(1-((3-Methoxy-9-(3,4,5-trimethoxyphenyl)-6,7-dihydro-5H-benzo[7]annulen-4-yl)oxy)ethyl)-5-nitrothiophene], the “HCR (hypoxia cytotoxicity ratio)” value is 6.0. Moreover, the 50% inhibitory concentration (IC50) under setting [1] worked out at 0.38 ± 0.12 µM. Also, the half-maximal inhibitory concentration (IC50) under setting [2] is 2.27 ± 1.01 µM.
`COc1cc(C2=CCCc3c2ccc(OC)c3OC(C)c2ccc([N+](=O)[O-])s2)cc(OC)c1OC` (stereo not drawn) [KGP25 (13), 2-(1-((2-Methoxy-5-(3,4,5-trimethoxyphenyl)-7,8-dihydronaphthalen-1-yl)oxy)ethyl)-5-nitrothiophene]: the “HCR (hypoxia cytotoxicity ratio)” value is 11.0. The IC50 under setting [1] worked out at 0.25 ± 0.08 µM. Further, under setting [2], the concentration for half-maximal inhibition (IC50) is 2.74 ± 1.13 µM.
With `COc1ccc2c(C(=O)c3cc(OC)c(OC)c(OC)c3)c(-c3ccc(OC)c(OC(C)(C)c4ccc([N+](=O)[O-])s4)c3)[nH]c2c1` [KGP354 (25), (6-Methoxy-2-(4-methoxy-3-((2-(5-nitrothiophen-2-yl)propan-2-yl)oxy)phenyl)-1H-indol-3-yl)(3,4,5-trimethoxyphenyl)methanone], the “HCR (hypoxia cytotoxicity ratio)” value came to 79. For the same compound, the IC50 under setting [1] was 0.07 ± 0.02 µM. Besides, under setting [2], the IC50 amounted to 5.53 ± 2.22 µM.
Consider `COc1cc(C2=CCCc3c2ccc(OC)c3OC(C)(C)c2ccc([N+](=O)[O-])s2)cc(OC)c1OC` [KGP66 (14), 2-(2-((2-Methoxy-5-(3,4,5-trimethoxyphenyl)-7,8-dihydronaphthalen-1-yl)oxy)propan-2-yl)-5-nitrothiophene], for which the “HCR (hypoxia cytotoxicity ratio)” value is reported as 2.6. Besides, the half-inhibitory concentration (IC50) under setting [1] amounted to 0.05 ± 0.01 µM. Moreover, the IC50 under setting [2] is 0.13 ± 0.06 µM.
Taken in the same sequence, the figures for `COc1cc(C2=CCCc3c2ccc(OC)c3OCc2cnc([N+](=O)[O-])n2C)cc(OC)c1OC` [KGP105 (15), 5-(((2-Methoxy-5-(3,4,5-trimethoxyphenyl)-7,8-dihydronaphthalen-1-yl)oxy)methyl)-1-methyl-2-nitro-1H-imidazole] were 6.2, 0.04 ± 0.003 µM and 0.25 ± 0.02 µM.
For `COc1cc(C2=CCCc3c2ccc(OC)c3OCc2ccc([N+](=O)[O-])s2)cc(OC)c1OC` [KGP24 (12), 2-(((2-Methoxy-5-(3,4,5-trimethoxyphenyl)-7,8-dihydronaphthalen-1-yl)oxy)methyl)-5-nitrothiophene], the “HCR (hypoxia cytotoxicity ratio)” value was 1.0. For the same compound, under setting [1], the 50% inhibitory concentration (IC50) was determined as 0.48 ± 0.04 µM. For the same compound, the IC50 under setting [2] worked out at 0.46 ± 0.05 µM.
As to `COc1ccc2c(C(=O)c3cc(OC)c(OC)c(OC)c3)c(-c3ccc(OC)c(OC(C)c4ccc([N+](=O)[O-])s4)c3)[nH]c2c1` (stereo not drawn) [KGP343 (24), (6-Methoxy-2-(4-methoxy-3-(1-(5-nitrothiophen-2-yl)ethoxy)phenyl)-1H-indol-3-yl)(3,4,5-trimethoxyphenyl)methanone], the “HCR (hypoxia cytotoxicity ratio)” value came to 33.8. For the same compound, under setting [1], the IC50 turned out to be 0.12 ± 0.06 µM. Moreover, the IC50 under setting [2] was 4.06 ± 1.89 µM.
